# ChEMBL document CHEMBL3351758, “Inhibition of cancer-associated mutant isocitrate dehydrogenases: synthesis, structure-activity relationship, and selective antitumor activity” (J Med Chem, 2014)
# pEC50, pKi: −log10 of the molar value.
# How the values were obtained:
# [1] = Inhibition of neurosphere formation of human BT142 cells at 2 uM by CCK8 assay; assay type: functional
# How it was run: (§1)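 Neurosphere cultures grown serum-free at 37 °C, 5% CO2 (neurobasal medium, N2/B27, bFGF and EGF 50 ng/mL each, penicillin/streptomycin). BXD lines come from patient-tumour orthotopic xenografts; BT-142 carries endogenous IDH1 R132H and gets extra supplements (PDGF-AA, insulin, transferrin, others). 2000 cells/well were exposed to 0.002, 0.02, 0.2, 2 or 20 μM for up to 13 days. CCK-8 viability was read on days 4, 7, 10 and 13.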
# [2] = Inhibition of neurosphere formation of […] BXD4687 cells by CCK8 assay; assay type: functional, cell-based; how it was run: as §1
# [3] = tested on: MDCK; assay: Permeability from apical to basolateral side in MDCK cells expressing MDR1 at 10 uM incubated at 37 degC for 90 mins by LC/MS/MS method; assay type: ADME, cell-based, Canis lupus familiaris; conditions: dog, 1.5 h
# How it was run: (§2)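 MDCK-MDR1 monolayers were used 3–4 days after seeding on 0.4 μm Transwell filters, only if TEER exceeded 1000 Ω·cm² before and after the run. They were preincubated 30 min in HBSS with 50 mM HEPES, pH ≈ 7.4. Donor got 10 μM compound (final, 0.1% DMSO), then 90 min at 37 °C. Both sides were sampled and quantified by LC-MS/MS SRM. Papp = dQ/dt/(A·C0).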
# [4] = Inhibition of neurosphere formation of human BT142 cells by CCK8 assay; assay type: functional, cell-based; how it was run: as §1
# [5] = Inhibition of neurosphere formation of human BT142 cells at 20 uM by CCK8 assay; assay type: functional
# How it was run: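 BT-142 glioma cells (endogenous IDH1 R132H) grown as neurospheres in serum-free neurobasal/N2/B27 medium with bFGF, EGF, PDGF-AA and other supplements. 2000 cells/well treated for up to 13 days. Viability by CCK-8 at days 4, 7, 10 and 13.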
# [6] = tested on: MDCK; assay: Permeability from basolateral to apical side in MDCK cells expressing MDR1 at 10 uM incubated at 37 degC for 90 mins by LC/MS/MS method; assay type: ADME, cell-based, Canis lupus familiaris; conditions: dog, 1.5 h; how it was run: as §2
# [7] = Inhibition of cell proliferation of human WI38 cells by CCK8 assay; assay type: functional, cell-based; conditions: WI-38
# [8] = Inhibition of neurosphere formation of […] BXD3752 cells by CCK8 assay; assay type: functional, cell-based; how it was run: as §1
# [9] = tested on: MDCK; assay: Efflux ratio, ratio of permeability from basolateral side over apical to basolateral side in MDCK cells expressing MDR1 at 10 uM incubated at 37 degC for 90 mins by LC/MS/MS method; assay type: ADME, cell-based, Canis lupus familiaris; conditions: dog, 1.5 h
# How it was run: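 MDCK-MDR1 monolayers (passage 24–33, seeded at 60000 cells/cm² on Transwell filters) were used 3–4 days post-seeding if TEER stayed >1000 Ω·cm². After 30 min preincubation in HBSS/50 mM HEPES pH ≈7.4, compound was added to the donor side (10 μM initial, 0.1% DMSO) A→B or B→A, 37 °C, 90 min. LC-MS/MS SRM quantification; Papp = dQ/dt/(A·C0).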
# [10] = Cytotoxicity against human HT1080 cells up to 30 uM; assay type: cell-based; conditions: ht-1080
# [11] = target: Isocitrate dehydrogenase [NADP] cytoplasmic (Homo sapiens, UniProt O75874, R132H); assay: Inhibition of human IDH1 R132H mutant expressed in Escherichia coli BL21-CodonPlus assessed as reduction in NADPH consumption
# Chain of Isocitrate dehydrogenase [NADP] cytoplasmic (Homo sapiens, UniProt O75874, R132H) (O75874 2-414 R132H limits assumed): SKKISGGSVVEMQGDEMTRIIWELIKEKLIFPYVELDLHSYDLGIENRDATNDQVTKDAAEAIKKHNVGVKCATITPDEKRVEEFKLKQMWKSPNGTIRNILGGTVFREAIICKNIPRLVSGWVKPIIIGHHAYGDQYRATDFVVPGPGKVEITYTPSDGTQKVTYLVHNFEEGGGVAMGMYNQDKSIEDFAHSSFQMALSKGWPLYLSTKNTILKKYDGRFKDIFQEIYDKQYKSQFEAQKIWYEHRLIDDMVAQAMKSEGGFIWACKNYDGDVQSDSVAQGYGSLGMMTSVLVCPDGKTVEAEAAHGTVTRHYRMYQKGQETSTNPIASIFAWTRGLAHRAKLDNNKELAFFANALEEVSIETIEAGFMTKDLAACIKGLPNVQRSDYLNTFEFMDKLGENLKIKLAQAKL
# [12] = target: Isocitrate dehydrogenase [NADP] cytoplasmic (Homo sapiens, UniProt O75874); assay: Inhibition of wild type human IDH1 expressed in Escherichia coli BL21-CodonPlus assessed as NADPH production
# Chain of Isocitrate dehydrogenase [NADP] cytoplasmic (Homo sapiens, UniProt O75874) (O75874 whole entry): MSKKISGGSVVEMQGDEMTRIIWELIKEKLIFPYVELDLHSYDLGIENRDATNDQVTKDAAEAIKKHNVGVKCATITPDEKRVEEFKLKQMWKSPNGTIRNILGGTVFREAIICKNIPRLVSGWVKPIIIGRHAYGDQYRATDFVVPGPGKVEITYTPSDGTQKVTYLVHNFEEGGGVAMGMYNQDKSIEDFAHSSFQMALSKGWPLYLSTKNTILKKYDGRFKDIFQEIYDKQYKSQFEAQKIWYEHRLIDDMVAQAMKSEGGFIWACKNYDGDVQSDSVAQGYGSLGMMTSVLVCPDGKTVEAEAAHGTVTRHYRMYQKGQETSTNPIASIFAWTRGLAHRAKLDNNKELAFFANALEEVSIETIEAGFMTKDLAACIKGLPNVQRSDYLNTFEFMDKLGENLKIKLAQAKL
# [13] = Selectivity index, ratio of EC50 for human BXD3752 cells to EC50 for human BT142 cells
# [14] = Selectivity index, ratio of EC50 for human BXD4687 cells to EC50 for human BT142 cells
structure (smiles),measurement,setting,value
Cc1ccccc1C(C(=O)NC1CCCCC1)N(C(=O)Cn1ccnc1C)c1cccc(F)c1 (configuration not stated),inhibition at 2 µM,[1],40%
same,pEC50,[2],< 4.70
same,permeability,[3],0.15 ×10⁻⁶ cm/s
same,pEC50,[4],< 4.70
same,inhibition at 20 µM,[5],40%
same,permeability,[6],10.4 ×10⁻⁶ cm/s
same,pEC50,[7],< 4.30
same,pEC50,[8],< 4.70
same,Ratio,[9],72.6
Cc1cc(Cc2ccccc2)n(O)c(=O)c1,pEC50,[2],5.17
same,permeability,[3],5.45 ×10⁻⁶ cm/s
same,pEC50,[4],6.43
same,permeability,[6],6.34 ×10⁻⁶ cm/s
same,pEC50,[8],5.23
same,Activity,[10],Non-toxic
Cc1cc(Cc2ccc(O)cc2)n(O)c(=O)c1,Activity,[10],Non-toxic
O=c1cccc(Cc2ccccc2)n1O,Activity,[10],Non-toxic
CC(C)c1cc(Cc2ccccc2)n(O)c(=O)c1,Activity,[10],Non-toxic
Cc1cc(Cc2ccccc2O)n(O)c(=O)c1,pKi,[11],6.19
O=c1ccc(CCc2ccccc2)cn1O,pKi,[11],< 4.30
O=c1ccc(CCCc2ccccc2)cn1O,pKi,[11],< 4.30
O=c1ccc(Oc2ccccc2)cn1O,pKi,[11],4.34
O=C(NO)c1ccc(=O)n(O)c1,pKi,[11],< 4.30
O=C(NCc1ccccc1)c1ccc(=O)n(O)c1,pKi,[11],< 4.30
O=C(Cc1ccccc1)Nc1ccc(=O)n(O)c1,pKi,[11],< 4.30
O=c1cccc(-c2ccccc2)n1O,pKi,[11],< 4.30
CC(c1ccccc1)c1cccc(=O)n1O (configuration not stated),pKi,[11],< 4.30
O=c1cccc(CCc2ccccc2)n1O,pKi,[11],5.00
COC(=O)c1ccc(CCc2cccc(=O)n2O)cc1,pKi,[11],4.57
O=C(NO)c1cccc(=O)n1O,pKi,[12],< 4.30
same,pKi,[11],5.35
Cc1cc(COc2ccccc2)n(O)c(=O)c1,pKi,[11],6.06
Cc1ccn(O)c(=O)c1Cc1ccccc1,pKi,[11],5.02
COc1cccc(Cc2c(C)ccn(O)c2=O)c1,pKi,[11],4.79
Cc1ccn(O)c(=O)c1Cc1cccc(O)c1,pKi,[11],4.87
O=c1cc(O)cc(Cc2ccccc2)n1O,Activity,[10],Non-toxic
same,pKi,[11],6.42
COc1cc(Cc2ccccc2)n(O)c(=O)c1,pKi,[11],5.26
O=c1cc(CO)cc(Cc2ccccc2)n1O,pKi,[11],5.25
CC(=O)OCc1cc(Cc2ccccc2)n(O)c(=O)c1,pKi,[11],5.35
COc1ccc(Cc2cc(C)cc(=O)n2O)cc1,pKi,[11],6.25
COc1cccc(Cc2cc(C)cc(=O)n2O)c1,pEC50,[2],5.92
same,permeability,[3],5.39 ×10⁻⁶ cm/s
same,pEC50,[4],6.20
same,permeability,[6],8.88 ×10⁻⁶ cm/s
same,pEC50,[7],< 4.30
same,pKi,[12],< 4.52
same,pEC50,[8],5.60
same,Activity,[10],Non-toxic
same,Ratio,[9],1.7
same,pKi,[11],6.82
Cc1cc(Cc2cccc(O)c2)n(O)c(=O)c1,pEC50,[2],5.12
same,pEC50,[4],5.74
same,pEC50,[7],< 4.30
same,pKi,[12],< 4.52
same,pEC50,[8],5.21
same,Activity,[10],Non-toxic
same,pKi,[11],6.85
COc1ccccc1Cc1cc(C)cc(=O)n1O,pKi,[11],6.31
Cc1cc(Cc2cccc(F)c2)n(O)c(=O)c1,pKi,[11],5.66
Cc1cc(Cc2c(F)c(F)c(F)c(F)c2F)n(O)c(=O)c1,pKi,[11],5.66
Cc1cc(Cc2ccc(C#N)cc2)n(O)c(=O)c1,pKi,[11],4.90
Cc1cc(Cc2cccc(C#N)c2)n(O)c(=O)c1,pKi,[11],5.80
Cc1cc(Cc2cccc(C(=O)O)c2)n(O)c(=O)c1,pKi,[11],< 4.30
Cc1cc(Cc2cccc(C(N)=O)c2)n(O)c(=O)c1,pKi,[11],5.07
Cc1cc(Cc2ccc(C(F)(F)F)cc2)n(O)c(=O)c1,pKi,[11],5.49
Cc1cc(C)cc(Cc2cc(C)cc(=O)n2O)c1,pKi,[11],5.51
Cc1cc(Cc2ccsc2)n(O)c(=O)c1,pKi,[11],6.02
Cc1cc(Cc2cccc(-c3ccccc3)c2)n(O)c(=O)c1,pKi,[11],6.22
Cc1cc(Cc2ccc(Oc3ccccc3)cc2)n(O)c(=O)c1,pKi,[11],6.12
Cc1cc(Cc2cccc3ccccc23)n(O)c(=O)c1,pKi,[11],6.02
COc1ccc2c(Cc3cc(C)cc(=O)n3O)cccc2c1,pKi,[11],4.39
Cc1cc(Cc2cccc3cc(O)ccc23)n(O)c(=O)c1,pKi,[11],4.56
Cc1cc(Cc2cc3ccccc3s2)n(O)c(=O)c1,pKi,[11],4.65
COc1ccc(-c2ccc(Cc3cc(C)cc(=O)n3O)cc2)cc1,pEC50,[2],5.12
same,pEC50,[4],6.59
same,Ratio EC50,[13],>10
same,pEC50,[7],< 4.30
same,Ratio EC50,[14],>10
same,pKi,[12],4.85
same,pEC50,[8],5.55
same,Activity,[10],Non-toxic
same,pKi,[11],6.47
Cc1cc(Cc2ccc(-c3ccc(O)cc3)cc2)n(O)c(=O)c1,pEC50,[2],4.80
same,pEC50,[4],6.16
same,pEC50,[7],< 4.30
same,pKi,[12],4.82
same,pEC50,[8],5.29
same,Activity,[10],Non-toxic
same,pKi,[11],6.60
COc1cccc(-c2ccc(Cc3cc(C)cc(=O)n3O)cc2)c1,pKi,[12],4.89
same,Activity,[10],Non-toxic
same,pKi,[11],6.85
Cc1cc(Cc2ccc(-c3cccc(O)c3)cc2)n(O)c(=O)c1,pKi,[11],6.57
Cc1cc(Cc2cc(-c3ccccc3)cc(-c3ccccc3)c2)n(O)c(=O)c1,pKi,[11],6.52
Cc1cc(Cc2ccccc2)n(N)c(=O)c1,pKi,[11],5.42
O=c1ccc(-c2ccccc2)cn1O [1-HYDROXY-5-PHENYLPYRIDIN-2(1H)-ONE],pKi,[11],4.30
Cc1cc(C2CCCCC2)n(O)c(=O)c1 [CICLOPIROX],pKi,[11],< 4.30
Cc1cc(C)n(O)c(=O)c1 [METIPIROX],pKi,[11],< 4.30
Cn1nnc2c(C(N)=O)ncn2c1=O [TEMOZOLOMIDE],pEC50,[2],< 4.30
same,pEC50,[4],< 4.30
same,pEC50,[8],< 4.30
